Assay results reported in EPA's CvTdb concentration-time database.

Legend:
human = experiment: amount in urine after dosing (umol)
How it was run: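 A PubMed search, classifier screening and manual review identified published in vivo toxicokinetic studies, which together with two structured collections supplied concentration-versus-time and amount-versus-time points. Points were mostly digitised from plot screenshots with WebPlotDigitizer, otherwise copied from tables. Dose, route, subject details and medium were hand-curated from each paper, and sampling and analytical methods are those of the sources, often unreported.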

Rat [1] = experiment: concentration in liver after dosing; conditions: 3 h; dosed: Potassium Perfluorobutane Sulfonate; 20 mg/kg; oral; Female; Harlan Sprague Dawley
Rat [2] = experiment: concentration in brain after dosing; conditions: 3 h; dosed: Potassium Perfluorobutane Sulfonate; 20 mg/kg; oral; Male; Harlan Sprague Dawley
Rat [3] = experiment: concentration in kidney after dosing; conditions: 0.5 h; dosed: Potassium Perfluorobutane Sulfonate; 20 mg/kg; oral; Male; Harlan Sprague Dawley
Rat [4] = experiment: concentration in kidney after dosing; conditions: 1 h; dosed: Potassium Perfluorobutane Sulfonate; 20 mg/kg; oral; Female; Harlan Sprague Dawley
Rat [5] = experiment: concentration in plasma after dosing; conditions: dosed: Potassium Perfluorobutane Sulfonate, 4 mg/kg, iv, Male, F344
Rat [6] = experiment: concentration in kidney after dosing; conditions: 1 h; dosed: Potassium Perfluorobutane Sulfonate; 20 mg/kg; oral; Male; Harlan Sprague Dawley
Rat [7] = experiment: concentration in plasma after dosing; conditions: dosed: Nitrite, 20 mg/kg, iv, Male, F344
Rat [8] = experiment: concentration in plasma after dosing; conditions: 2 min; dosed: Nitrite; 80 mg/kg; oral; Female; F344
Rat [9] = experiment: concentration in plasma after dosing; conditions: 10 min; dosed: Nitrite; 80 mg/kg; oral; Female; F344
Rat [10] = experiment: concentration in plasma after dosing; conditions: dosed: Nitrite, 20 mg/kg, iv, Male, F344; remark: listed apart in the source
Rat [11] = experiment: concentration in plasma after dosing; conditions: dosed: 2-Hydroxy-4-methoxybenzophenone, 8 mg/kg, iv, Male, F344
Mouse [12] = experiment: concentration in plasma after dosing; conditions: 10 min; dosed: 2-Hydroxy-4-methoxybenzophenone; 250 mg/kg; oral; Female; B6C3F1
Mouse [13] = experiment: concentration in plasma after dosing; conditions: 0.25 h; dosed: 2-Hydroxy-4-methoxybenzophenone; 250 mg/kg; oral; Female; B6C3F1
Rat [14] = experiment: concentration in plasma after dosing; conditions: dosed: 2-Hydroxy-4-methoxybenzophenone, 250 mg/kg, oral, Female, F344
Mouse [15] = experiment: concentration in plasma after dosing; conditions: 10 min; dosed: 2-Hydroxy-4-methoxybenzophenone; 250 mg/kg; oral; Female; B6C3F1; remark: listed apart in the source
Mouse [16] = experiment: concentration in plasma after dosing; conditions: 0.25 h; dosed: 2-Hydroxy-4-methoxybenzophenone; 500 mg/kg; oral; Male; B6C3F1
Mouse [17] = experiment: concentration in plasma after dosing; conditions: dosed: 2-Hydroxy-4-methoxybenzophenone, 100 mg/kg, oral, Male, B6C3F1
Rat [18] = experiment: concentration in plasma after dosing; conditions: dosed: 2-Hydroxy-4-methoxybenzophenone, 8 mg/kg, iv, Female, F344
Rat [19] = experiment: concentration in liver after dosing; conditions: 24 h; dosed: Perfluorooctanoic acid; 12 mg/kg; oral; Male; Harlan Sprague Dawley
Rat [20] = experiment: concentration in plasma after dosing; conditions: dosed: 678-39-7, 40 mg/kg, iv, Female, Harlan Sprague-Dawley
Rat [21] = experiment: concentration in kidney after dosing; conditions: 6 h; dosed: Fluorotelomer alcohol 8+2; 24 mg/kg; oral; Male; Harlan Sprague Dawley
Rat [22] = experiment: concentration in kidney after dosing; conditions: 1200 h; dosed: Perfluorooctanoic acid; 12 mg/kg; oral; Male; Harlan Sprague Dawley
Rat [23] = experiment: concentration in kidney after dosing; conditions: 528 h; dosed: Perfluorooctanoic acid; 12 mg/kg; oral; Male; Harlan Sprague Dawley
Rat [24] = experiment: concentration in kidney after dosing; conditions: 3 h; dosed: Perfluorooctanoic acid; 80 mg/kg; oral; Female; Harlan Sprague Dawley

CC(C)(C)O [tert-butyl alcohol]
amount in urine, human, inhalation, duration: 4 hr
Conditions	dosed: ethyl tert-butyl ether	dosed: methyl tert-butyl ether
0 h, 4.5 ppm	–	0.221
0 h, 40.6 ppm	2.39	–
0.1079 h, 38.7 ppm	–	6.16
2 s, 4.5 ppm	0.655	–
5.895 h, 40.6 ppm	5.98	–
5.968 h, 4.5 ppm	1.15	–
6.052 h, 4.5 ppm	–	0.993
6.07 h, 38.7 ppm	–	7.53
11.89 h, 40.6 ppm	5.18	–
11.9 h, 4.5 ppm	–	0.993
11.92 h, 38.7 ppm	–	6.16
12.14 h, 4.5 ppm	0.764	–
17.89 h, 40.6 ppm	3.59	–
18.05 h, 4.5 ppm	0.545	0.221
18.09 h, 38.7 ppm	–	4.11
23.89 h, 40.6 ppm	1.59	–
23.9 h, 4.5 ppm	–	0.221
23.95 h, 38.7 ppm	–	2.74
24.02 h, 4.5 ppm	0.545	–
29.89 h, 40.6 ppm	1.39	–
30.05 h, 4.5 ppm	–	0.221
30.12 h, 38.7 ppm	–	4.11
30.19 h, 4.5 ppm	0.273	–
35.9 h, 4.5 ppm	–	0.11
35.97 h, 38.7 ppm	–	2.74
36.11 h, 40.6 ppm	0.598	–
42.11 h, 40.6 ppm	0.598	–
42.14 h, 38.7 ppm	–	0.685
48.11 h, 40.6 ppm	0.797	–
48.29 h, 4.5 ppm	0.0545	–
54.17 h, 38.7 ppm	–	0.685
71.95 h, 38.7 ppm	–	0.685
72.05 h, 40.6 ppm	0.199	–

human, dosed: methyl tert-butyl ether, oral
Conditions	amount in urine
0 h, 5 mg	0.0137
5.859 h, 15 mg	0.646
6.163 h, 5 mg	0.274
12.01 h, 5 mg	0.233
12.04 h, 15 mg	0.568
17.9 h, 15 mg	0.329
18.18 h, 5 mg	0.123
24.08 h, 15 mg	0.292
24.24 h, 5 mg	0.0548
29.94 h, 15 mg	0.214
30.19 h, 5 mg	0.0685
36.12 h, 15 mg	0.136
36.25 h, 5 mg	0.0548
41.98 h, 15 mg	0.138
42.1 h, 5 mg	0.0137
48.05 h, 15 mg	0.101
54.02 h, 15 mg	0.143

O=S(=O)([O-])C(F)(F)C(F)(F)C(F)(F)C(F)(F)F.[K+] [Potassium Perfluorobutane Sulfonate]
Conditions	concentration in brain [ng/g]	concentration in kidney [ng/g]	concentration in liver [ng/g]
Rat [1]	–	–	8410
Rat [2]	754	–	–
Rat [3]	–	9690	–
Rat [4]	–	19300	–
Rat [6]	–	28600	–

Rat [5]
Conditions	concentration in plasma [ng/mL]
3 h	305
5 min	26400

O=N[O-] [Nitrite]
concentration in plasma [ng/mL]
Conditions	0.75 h	1 h	2 min	5 min
Rat [7]	–	3100	–	12600
Rat [10]	2300	–	21300	–

Conditions	concentration in plasma [ng/mL]
Rat [8]	2900
Rat [9]	22900

COc1ccc(C(=O)c2ccccc2)c(O)c1 [2-Hydroxy-4-methoxybenzophenone]
concentration in plasma [ng/mL]
Conditions	0.25 h	2 h	2.5 min	3 h	10 min
Mouse [17]	64.6	21.1	26.8	20	39.6
Rat [11]	2370	113	–	–	–
Rat [14]	–	–	–	95.6	26.9
Rat [18]	–	111	–	–	2560

Conditions	concentration in plasma [ng/mL]
Mouse [12]	625
Mouse [13]	88.3
Mouse [15]	117
Mouse [16]	395

O=C(O)C(F)(F)C(F)(F)C(F)(F)C(F)(F)C(F)(F)C(F)(F)C(F)(F)F [Perfluorooctanoic acid]
Conditions	concentration in kidney [ng/g]	concentration in liver [ng/g]
Rat [19]	–	62500
Rat [21]	381	–
Rat [22]	1110	–
Rat [23]	6860	–
Rat [24]	321000	–

Rat [20]
Conditions	concentration in plasma [ng/mL]
1 h	2280
24 h	58.8
